# Experimental data as given in ChEMBL document CHEMBL4513216, “Probing the Open Global Health Chemical Diversity Library for Multistage-Active Starting Points for Next-Generation Antimalarials” (ACS Infect Dis, 2020).
# Assay: Toxicity liver stage against HepG2, at 10uM
# Type: cell-based
# Design: test concentration 10 uM, cell line HepG2-A16-CD81EGFP
# Settings: human, HepG2-A16-CD81EGFP cells; read-out: INHIBITION
# In short: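 Uninfected HepG2-A16-CD81EGFP cells, 3 × 10^3 per well, 1536-well, plated on prespotted compound at 10 μM final, parasite-free screening media added to match infected plates; puromycin 10 μM positive, DMSO 0.5% negative; run in parallel with 48 h PbLuc assay at 37 °C, 5% CO2; viability by CellTiter-Glo luminescence, normalized to controls.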
row,Structure (SMILES),cytotoxicity at 10 µM
1,COc1ccc(CCCN(C)C(=O)c2cc(C(C)=O)c[nH]2)cc1OC,2.24%
2,COCCn1c(-c2cccc(OC)c2)cnc1NC(=O)NCCC(C)C,12.9%
3,CC(=O)OC1CN(c2nc3c(C)cccc3s2)C1,-5.14%
4,COCCN(C)C(=O)c1nc2c(s1)CCCN2c1ncccn1,-131%
5,CCS(=O)(=O)N1CC[C@@H]2[C@H](COCC3CC3)CN(C)C(=O)[C@@H]2CC1,-4.79%
6,CS(=O)(=O)N1CCc2sc(C(=O)NCCc3ccccn3)cc21,-0.464%
7,COCCC(=O)N1CCC2(CN(Cc3ccc(OC)c(F)c3)C2)C1,-10.4%
8,O=C(Cc1ccsc1)NCC1OCCc2cn(CC3CC3)nc21 (configuration not stated),9.77%
9,CCn1nccc1CNc1nc(N)nc2c1nc(C)n2C,-8.13%
10,Cc1nc(NCCc2ccccc2)cc(C(=O)N2CCCCC2)n1,-6.27%
11,Cc1nc(=O)c2ccccc2n1C1=CCN(CC(=O)N2CCCC2)CC1,-7.45%
12,Oc1cc(-c2ccccn2)nc(C2CCN(Cc3ccncc3)CC2)n1,-7.56%
13,NC(=O)CN1CCOCC(Cc2cccc(F)c2)C1 (configuration not stated),-12.2%
14,Cn1cc(CNC(=O)Nc2ccc(S(=O)(=O)C(F)F)cc2)cn1,-5.09%
15,CC(NS(C)(=O)=O)C(=O)Nc1ccc2oc(C3CC3)nc2c1 (configuration not stated),2.78%
16,CN(CCCOc1ccccc1)S(=O)(=O)N1CCOCC1,4.38%
17,CC(C)C(C#N)N1CCN(C(=O)c2cc(-c3ccccn3)no2)CC1 (configuration not stated),-1.54%
18,CC(SCCC(=O)NC(N)=O)c1c(F)cccc1F (configuration not stated),6.93%
19,CC1CCC(O)(CSc2nnnn2C2CC2)CC1 (configuration not stated),-1.97%
20,COc1ccc(CNC(=O)N2CCc3sccc3C2)cc1O,7.57%
21,CC(C)(C)CC(NC(=O)N1CCS(=O)(=O)CC1)C(F)(F)F (configuration not stated),0.106%
22,COC(=O)c1cccc(S(=O)(=O)Nc2ccc(Cl)c(C(N)=O)c2)c1,7.31%
23,O=C(NCCOc1ccc(F)cc1)C1CCCN(C(=O)C2CC2)C1 (configuration not stated),0.856%

row,Structure (SMILES),cytotoxicity at 10 µM
1,CC(c1nc(C2CC2)no1)N1CCN(CCc2ccncc2)CC1 (configuration not stated),-5.65%
2,CCOc1ccc(Cl)cc1CCNC(=O)Cn1ccccc1=O,8%
3,COc1cccc(CCC(=O)Nc2ccn(C)n2)c1OC,-2.14%
4,CC(C(=O)Nc1ccc(C#N)cc1)N1CCc2ccccc21 (configuration not stated),-1.5%
5,COc1cc(CNC(=O)Nc2nnc(C(C)C)s2)ccc1O,-2.22%
6,Cc1cc(S(=O)(=O)N2CC[C@@H](O)C2)c(Cl)cc1F,-8.59%
7,Cc1cccc(C(=O)NCC2CCS(=O)(=O)C2)n1 (configuration not stated),-6.21%
8,CN(C)C(=O)CS(=O)(=O)Cc1ccn(-c2cccc(F)c2)n1,3.03%
9,CC(C)c1nc(C2CCCN(C(=O)CS(=O)(=O)C(C)C)C2)no1 (configuration not stated),8.75%
10,Cc1nc(NC(=O)C(C)N2CCN(c3ncccn3)CC2)sc1C (configuration not stated),4.79%
11,CCNC(=O)NCc1ccccc1NS(=O)(=O)c1ccccc1,8.27%
12,CN(Cc1ccncc1)Cc1nccn1Cc1ccccc1,12.5%
13,COCCCN1CCC(NC2CSCCc3ccccc32)CC1 (configuration not stated),-3.32%
14,CCN(CC(F)(F)F)C(=O)C1CCCN(Cc2ccccn2)C1 (configuration not stated),-2.3%
15,CCc1cccc(NC(=O)NC2CCc3nc(C)nn3C2)c1 (configuration not stated),-12.5%
16,CN1CC(C(=O)NC(C)(C)CNC(=O)OC(C)(C)C)CC1=O (configuration not stated),-3.88%
17,O=C(NC1CCS(=O)(=O)C1)c1ccc(-c2ccc(F)cc2)s1 (configuration not stated),-2.32%
18,O=C(NC1CC1)C1CCCN1c1ncnc2ccsc12 (configuration not stated),-5.2%
19,O=C(CCNS(=O)(=O)c1cccnc1)N1CCOC(c2ccccc2)C1 (configuration not stated),5.11%
20,O=C(NCCNc1ccc(Br)cn1)c1ccc(O)cc1,0.612%
21,CC(=O)NC(c1cc(F)ccc1F)C1CC1 (configuration not stated),-1.99%
22,CC1(C)CCC(CC(=O)O)c2ccccc21 (configuration not stated),2.93%
23,Cn1ccnc1-c1noc(NCc2ccccc2)n1,-3.49%

row,Structure (SMILES),cytotoxicity at 10 µM
1,CN(CC(O)C1CC1)C(=O)c1ccc(-c2nc(C3CC3)n[nH]2)cc1 (configuration not stated),-5.09%
2,Cc1cc(CS(=O)(=O)N(C)C(C)c2ccc(Cl)cc2)on1 (configuration not stated),9.72%
3,COC(=O)NCCC(=O)NC(c1ccc(Cl)cc1)C(F)(F)F (configuration not stated),7.51%
4,CCN(CCNC(=O)C1CCN(C(C)=O)CC1)c1ccccc1C,-6.19%
5,Cc1cnn(CCCOc2ccc3c(c2)OCO3)c1,8.4%
6,CCc1noc(CS(=O)(=O)c2cccc(OC)c2)n1,6.7%
7,CN(C)c1ccc(NC(=O)N2CCCCC2c2ncc[nH]2)cn1 (configuration not stated),-1.78%
8,O=C(CCc1ccco1)Nc1ncn(CC(=O)N2CCCCCC2)n1,-2.29%
9,c1csc(-c2noc(CC3CCCO3)n2)c1 (configuration not stated),-3.37%
10,CC(C(=O)NC(N)=O)N1CCN(c2ccc(C#N)cc2F)CC1 (configuration not stated),-4.4%
11,CCCS(=O)(=O)CC(=O)Nc1cc(CC(C)(C)C)n[nH]1,2.43%
12,COc1cccc(CN(C)C(=O)CSc2ccc3c(c2)OCCO3)c1,-7.97%
13,Cc1ccc(OCC(=O)NCc2ccccc2F)nc1,-12%
14,CC[C@H](C)Nc1nccc(-c2cnc3sccn3c2=O)n1,-8.72%
15,Cc1noc(C)c1S(=O)(=O)N1C[C@@H](C(=O)O)[C@H](c2ccccn2)C1,-6.71%
16,O=C(Nc1nc(-c2ccccc2)ns1)N1CCC(F)CC1,-137%
17,Cc1ccc2c(c1)CN(CC(=O)NCCc1ccc(F)cc1)CC(C)O2 (configuration not stated),1.54%
18,Cc1ccc2c(c1)c(CNC(=O)C1CCN(C(=O)C3CC3)CC1)nn2C,-0.687%
19,CCn1nc(C)c(C(C)Nc2cc(C3CCNCC3)nc(C)n2)c1C (configuration not stated),2.38%
20,Cc1ccc(C(=O)N2CCC3(CCC(=O)N(CCCO)C3)CC2)c(O)c1,7.4%
21,CCc1cc(CN(C)C(=O)c2cnn[nH]2)on1,7.48%
22,COCCCN1CC2(CCN(C(=O)Cc3csc(C)n3)CC2)CC1=O,5.06%
23,COCCN(Cc1ccsc1)C(=O)c1c(C)cc(C)[nH]c1=O,-2.42%

row,Structure (SMILES),cytotoxicity at 10 µM
1,COc1ccnc(CNc2cc(C3CC3)ncn2)c1,-7.64%
2,CN(C)C(=O)N1CCCn2nc(CNC(=O)CCc3ccsc3)cc2C1,-1.77%
3,O=C(N1CCOCC1)N1CC[C@@](O)(c2ccccc2)[C@H]2CCCC[C@@H]21,-1.11%
4,Cc1cc(C)n(CC(C)NCc2nncn2C2CCCCC2)n1 (configuration not stated),-3.26%
5,CCC(=O)c1ccc(OCC(=O)NC(C)c2nnn[nH]2)cc1 (configuration not stated),-1.62%
6,CC[C@@]1(O)CCN(C(=O)c2ccc(-c3ccco3)cc2)C[C@H]1O,3.75%
7,CN(CCN1CCCCCC1)C(=O)c1c(O)cccc1O,-7.08%
8,CN(C)[C@H]1CCCCN(Cc2ccccc2Cn2cccn2)C1,-130%
9,COc1cc(N(C)Cc2cc(C(C)(C)C)n[nH]2)ncn1,-11.1%
10,C[C@@H]1CN(Cc2cc(C(F)(F)F)ccc2F)CC[C@@]1(O)C1CC1,6%
11,COc1ccc(Cl)cc1S(=O)(=O)N(C)CC(=O)Nc1ccon1,-3.75%
12,Cc1nc2c(c(N3CCN(Cc4ccco4)CC3)n1)CCNCC2,-4.27%
13,CC(=O)N[C@H]1CN(CC(=O)NCc2ccccc2C)C[C@@H]1C(C)C,1.69%
14,Cc1cc(C(=O)N2CCCC(C)C2)ccc1NCC(=O)N1CCOCC1 (configuration not stated),-0.153%
15,CCCc1nnc(NC(=O)NC(C)Cn2cccn2)s1 (configuration not stated),-4.05%
16,COC(=O)c1ccc(N2CCN(CC(=O)NC(N)=O)C(C)C2)cc1 (configuration not stated),-4.54%
17,O=C(O)c1cc(NS(=O)(=O)c2ccc(Br)s2)c(F)cc1F,-7.1%
18,Cc1ccc(CNC(=O)CN2CCOC(Cn3cccn3)C2)s1 (configuration not stated),-24.1%
19,Cc1cnn(CC(=O)NCC2CCN(c3cc(Cl)ccc3C)C2)c1 (configuration not stated),-3.92%
20,O=C(NCc1ccoc1)Nc1cc(C(F)(F)F)c[nH]c1=O,-0.779%
21,Cc1ccc(OCc2nc(CNCC3CN(C)CCO3)cs2)cc1 (configuration not stated),-23.5%
22,Cc1cc(C)n(CC2CN(Cc3nc(C)c(C)o3)CCO2)n1 (configuration not stated),4.17%
23,O=C(CCN1CCc2c(ncn2C2CC2)C1)NC1CCCC1,-10.1%

row,Structure (SMILES),cytotoxicity at 10 µM
1,Cc1ccc(C(CNC(=O)Nc2cn[nH]c2)N2CCOCC2)o1 (configuration not stated),-24.8%
2,COc1ccnc(N2CCN(C(=O)Cc3ccsc3)CC2)n1,-3%
3,COc1c(CNCC(O)c2cccc(F)c2)c(C)nn1C (configuration not stated),-6.41%
4,Cc1ccc2cccc(C(=O)N3CCN(c4cccnn4)CC3)c2n1,1.91%
5,Cc1ccc(CN(C)Cc2nc3c(cnn3C)c(=O)[nH]2)o1,-0.972%
6,Cc1nn2cccnc2c1C(=O)N1CCCC(Nc2ccccc2)C1 (configuration not stated),5.82%
7,CNc1nc(C2CCCN2)nc2c1CCN(S(=O)(=O)C1CCCCC1)C2 (configuration not stated),9.17%
8,O=C1CCC2(CCC(NC3CCOCC3)CC2)N1Cc1ccccc1 (configuration not stated),-0.0368%
9,Cc1cccc(CO[C@@H]2CC[C@H]3[C@H]2OCCN3Cc2nccs2)n1,5.2%
10,c1cnc(N2CCOCC3(CN(Cc4ccsc4)CCO3)C2)nc1 (configuration not stated),5.83%
11,CN(C)CCN1CCCC12CCN(C(=O)c1ccoc1)CC2,-1.83%
12,O=C(CC1CC1)N1CCN(Cc2ccncc2)c2ncccc2C1,10%
13,CCOCC1CN(C(=O)Cc2ccccn2)Cc2cnn(C)c21 (configuration not stated),6.9%
14,CC(C)(CNCc1ccc(OCc2cscn2)cc1)C(N)=O,-137%
15,CCOCC1CN(C(=O)c2ccncc2)Cc2nn(C)cc21 (configuration not stated),-5.82%
16,Cc1ccc(CN2C[C@@H]3CCN(Cc4ccncc4)C(=O)[C@H]3C2)s1,4.53%
17,CN1Cc2[nH]nc(COCC3CC3)c2C1,18%
18,Cc1ncsc1CN1CC[C@H]2OCC[C@@]2(C(=O)NC2CC2)C1,2.75%
19,c1c(CN2CCCCC2)nc2n1CCNC2,3.91%
20,O=C1CCC2(CCC(NC(=O)NCc3ccccc3)CC2)N1 (configuration not stated),-0.0957%
